Compound activity from PubChem.
ABCB1 block = human ABCB1 inhibition, ABCG2 as counter-screen; inhibition, % at 6.6 µM; CCRF-Adr cells, JC-1 efflux, flow cytometry; 190,000 compounds, 0.067% hits; in the data active means inhibition above about 40%;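 further: 0% = vehicle and 100% = reference inhibitor; higher value means more JC-1 retained so stronger ABCB1 efflux block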
MEKK2 mut-MEK5 = signal of MEK5 binding to mutant human MEKK2 PB1 domain | 290,000 compounds, 0.35% hits | bead flow cytometry, Alexa488-MEK5 binding to MEKK2 mutant | percent response, % at 10 µM; in the data active means percent response above about 24%, passing the limit was not always enough
MEKK2 WT-MEK5 = raises or lowers MEK5 binding to wildtype human MEKK2 PB1 domain; Q9Y2U5; bead flow cytometry, Alexa488-MEK5 binding to MEKK2 WT; actives lie on both sides; binding response (% of control), % at 10 µM; 290,000 compounds, 1.1% hits; AID 1531; in the data active means binding response below about 67% or above about 130%
MEKK3 PB1 HTS = MEKK3-MEK5 PB1 interaction, increase or decrease; bead-based flow cytometry, Alexa488-MEK5 binding to MEKK3; actives lie on both sides; 0 = blocked by unlabeled MEK5, 100 = vehicle; binding response (% of control), % at 10 µM; 290,000 compounds, 1.4% hits; Q99759;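 active means binding response more than 3 SD above or below the average of its plate-row segment, actives on both sides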;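 further: Alexa488 bead fluorescence after subtracting the streptavidin-only scavenger bead signal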
Target sequence (Q99759 whole entry, looked up): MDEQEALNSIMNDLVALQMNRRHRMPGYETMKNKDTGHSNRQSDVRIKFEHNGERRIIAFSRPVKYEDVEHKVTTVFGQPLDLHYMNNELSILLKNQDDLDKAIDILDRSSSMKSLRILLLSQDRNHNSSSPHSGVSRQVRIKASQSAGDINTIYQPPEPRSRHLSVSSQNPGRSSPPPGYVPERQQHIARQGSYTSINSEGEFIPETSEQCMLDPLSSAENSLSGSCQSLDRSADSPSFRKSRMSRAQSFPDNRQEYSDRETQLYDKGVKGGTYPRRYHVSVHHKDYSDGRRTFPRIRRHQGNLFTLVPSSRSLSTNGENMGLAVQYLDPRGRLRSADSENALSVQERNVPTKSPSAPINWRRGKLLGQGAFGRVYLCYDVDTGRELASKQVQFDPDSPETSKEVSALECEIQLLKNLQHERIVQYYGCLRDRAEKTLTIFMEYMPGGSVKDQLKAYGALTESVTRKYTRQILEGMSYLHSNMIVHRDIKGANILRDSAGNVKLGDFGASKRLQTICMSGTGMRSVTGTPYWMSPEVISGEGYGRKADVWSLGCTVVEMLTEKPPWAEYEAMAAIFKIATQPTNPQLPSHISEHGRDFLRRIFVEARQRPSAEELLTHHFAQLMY
ABCG2 block = blocks JC-1 efflux by human ABCG2 transporter | IgMXP3 cells, flow cytometry | inhibition, % at 6.6 µM | 190,000 compounds, 0.1% hits | AID 1325;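 active means inhibition above 80%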;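 further: 0% = DMSO and 100% = nicardipine control wells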
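Measure – % inhibition of efflux relative to nicardipine and DMSO · Test system – ABCG2 IgMXP3 and barcoded ABCB1 CCRF-Adr cell mix · Control set – nicardipine as high control, DMSO as low control · Compound – one concentration, 6.6 µM final · Signal – flow cytometry of retained JC-1 fluorescence · Timing – 10 min exposure at 25 °C with rotation, no wash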
WT yeast gro inh = growth inhibition of WT yeast, mitochondrial fusion screen. mitochondrial fusion phenotypic screen, WT strain. inhibition, % at 10 µM. 190,000 compounds, 2.1% hits. AID 1362; in the data active means inhibition above about 58%; tested in S. cerevisiae
The depositor's hits bear a star; x = no result given. In the library only some 3.5% were active in any assay of this set; here they are far more common.

SMILES	ABCB1 block	MEKK2 mut-MEK5	MEKK2 WT-MEK5	MEKK3 PB1 HTS	ABCG2 block	WT yeast gro inh
Oc1ccccc1-c1nc(NCc2ccco2)c2ccccc2n1	0	-4	101	100	0	5
COc1cc2ncnc(NCc3cccc(Cl)c3)c2cc1OC	0	40	138*	107	4	7
O=C(O)c1ccccc1NSc1ccccc1[N+](=O)[O-]	0	0	97	102	-2	7
CC(C)(C)c1ccc(C(=O)NC(=S)NNC(=O)c2cccs2)cc1	0	0	99	101	-3	77*
CC1(CC(=O)N/N=C/c2ccc(OCc3ccc(Cl)cc3Cl)cc2)OCCCO1	0	1	105	104	1	77*
Cn1c(=O)n(C)c2cc([N+](=O)[O-])c(N3CCN(S(=O)(=O)c4ccc(C(C)(C)C)cc4)CC3)cc21	-4	0	96	102	5	74*
Cc1cccc(-n2ncc3c(N4CCCC4)ncnc32)c1	0	1	103	94	7	-17
CCOC(=O)c1cnc(-n2nc(C)cc2C)nc1NCc1ccccc1	3	-3	90	98	30	65*
C#C[C@]1(O)CC[C@H]2[C@@H]3CCc4cc(OC5CCCC5)ccc4[C@H]3CC[C@@]21C	x	1	89	100	4	96*
CC(C)(C)N=C1NN=C(c2cc3ccccc3o2)CS1	0	8	102	95	0	67*
Oc1c(Br)cc(Br)cc1CNc1ccc(F)cc1	0	-2	97	107	0	83*
O=C(c1cnccn1)N1CCc2c([nH]c3ccccc23)C1c1cccc(Cl)c1 (configuration not stated)	3	-2	94	102	20	61*
CC(C)(C)N/N=C1\CC(c2ccccc2)Oc2ccccc21 (configuration not stated)	1	2	103	105	13	62*
CCOC(=O)Cc1c(Sc2ccccc2)c2ccccc2n1C	1	15	117	103	12	66*
O=S(=O)(c1cc(Cl)ccc1Cl)n1ccnc1	0	-9	87	98	-1	-11
COCCCNC(=O)COc1ccc(Cl)c(C)c1	0	-5	92	87	3	-24
Cc1cc(-c2csc(N)n2)c(C)n1C	-2	9	102	99	8	-2
CC(C)C1Nc2c(O)cc(Cl)c([N+](=O)[O-])c2C2C=CCC21 (configuration not stated)	0	-4	97	99	0	83*
O=C(Nc1ccccc1)c1ccc(NCc2ccco2)c(S(=O)(=O)N2CCOCC2)c1	2	-4	97	95	12	-19
CCCc1nc(SCC(=O)N2CCCc3ccccc32)c2c(=O)n(C)c(=O)n(C)c2n1	2	7	103	105	4	73*
Cc1ccc(C)c(OCC(O)CN2CCC(CN3C(=O)c4cccc5cccc(c45)C3=O)CC2)c1 (configuration not stated)	6	6	162*	112	3	37
CC(C)=CC(=O)N1CCCc2ccccc21	1	0	101	100	7	-10
COc1ccc(N(CC(=O)Nc2ccccc2C(N)=O)S(=O)(=O)c2ccc(C)c([N+](=O)[O-])c2)cc1	0	-3	73	73	0	-4
COc1cc(CN(C)c2ncnc3sccc23)ccc1OC(F)F	x	-1	100	100	x	x
CC1CCN(Cc2nnc(-c3cccc(Br)c3)o2)CC1	x	4	106	106	x	x
SMILES	ABCB1 block	MEKK2 mut-MEK5	MEKK2 WT-MEK5	MEKK3 PB1 HTS	ABCG2 block	WT yeast gro inh
COc1cccc2c(=O)cc(C)n(CC(=O)Nc3cccc(C)c3)c12	1	-4	97	105	26	-4
Cc1ccccc1NS(=O)(=O)c1cc(C(=O)N2CCc3ccccc3C2)ccc1C	0	x	x	x	0	81*
CCCC(=O)NC(=S)Nc1ccccc1N1CCOCC1	0	0	104	125	0	0
COc1cc(N2CCCC2)c(OC)cc1/C=C(/C#N)c1cccc(F)c1	12	155*	101	97	23	37
CCOC(=O)c1c(OCC)[nH]c2c1cc(O)c1ccccc12	0	-9	90	88	33	59*
O=C(O)C1=C[C@@H](c2csc3ccccc23)C[C@@H](OCc2ccc(CO)cc2)O1	0	2	103	100	0	0
CCOP(=O)(OCC)C(C#N)=C1SCN(c2ccccc2)CS1	x	2	101	100	x	x
COc1ccc(N=c2cc(-c3ccc(OC)cc3)oc3ccccc23)cc1	4	0	115	116	20	76*
CCOC(=O)CC(NS(=O)(=O)c1ccc(OC)c(OC)c1)c1cccc([N+](=O)[O-])c1 (configuration not stated)	1	-2	100	98	0	-18
COc1ccc(OC)c(NC(=O)COC(=O)Cc2ccc(Br)cc2)c1	0	-11	92	105	27	67*
COC(=O)c1ccc(S(=O)(=O)N2CCCN(Cc3ccccc3)CC2)n1C	x	5	101	102	x	x
N#C[C@H]1[C@H](c2ccccc2)[C@](C#N)(C(=O)c2ccccc2)[C@@H]2C=Cc3ccccc3N21	3	x	x	x	9	63*
CCOC(=O)C1=NN(c2ccc(C)cc2)C2(S1)SC(C(C)=O)=C(C)N2c1ccccc1 (configuration not stated)	1	-1	99	104	3	16
O=C(c1ccccc1Cl)N1N=C(c2ccc(Br)cc2)CC1c1nc2ccccc2[nH]1 (configuration not stated)	0	0	96	104	0	73*
CC1=NN(/C(=N\c2nnc(C)s2)Nc2ccc(C(C)(C)C)cc2)[C@H](c2ccc(C)cc2)S1	1	-2	104	108	4	80*
O=C(NC(=S)Nc1nc2c(ccc3ccccc32)s1)c1cccs1	-1	-1	98	102	-10	20
COc1cc2c(cc1OC)C(C1C(=O)CC(C)CC1=O)N(C(=O)CCl)CC2 (configuration not stated)	1	7	101	104	5	11
COc1ccc(-n2nc(C(=O)NCC(=O)NCC3COc4ccccc4O3)c3ccccc3c2=O)c(OC)c1 (configuration not stated)	4	2	107	106	4	-3
O=C(Nc1cccc(Br)c1)c1ccc(OC2CSC2)cc1	0	-1	100	106	0	5
CCCNC(=O)C(=O)NCc1ccccn1	0	-19	70	70	0	11
